Measurements taken from ChEMBL document CHEMBL3860061, “A Novel Parkinson's Disease Drug Candidate with Potent Anti-neuroinflammatory Effects through the Src Signaling Pathway” (J Med Chem, 2016).
Activity calls are given as the source filed them. The rule behind the calls is not given here.

Columns and labels:
Mus musculus [1] = assay: Effect on ARHGAP21 protein expression level in midbrain of MPTP/probenecid-induced chronic C57/BL mouse Parkinson's disease model at 5 to 20 mg/kg dosed once daily for 7 weeks post 10 doses of MPTP/probenecid for 5 weeks by iTRAQ-labelled 2D-LC/MS/MS analysis; assay type: functional, organism-based
[2] = biological target: Proto-oncogene tyrosine-protein kinase Src (Mus musculus, UniProt P05480); assay: Inhibition of Src in mouse BV2 cells assessed as suppression of LPS-induced NO release preincubated for 1 hr followed by LPS addition measured after 24 hrs by Griess assay; assay type: cell-based, BV-2
Chain of Proto-oncogene tyrosine-protein kinase Src (P05480 2-535 limits assumed): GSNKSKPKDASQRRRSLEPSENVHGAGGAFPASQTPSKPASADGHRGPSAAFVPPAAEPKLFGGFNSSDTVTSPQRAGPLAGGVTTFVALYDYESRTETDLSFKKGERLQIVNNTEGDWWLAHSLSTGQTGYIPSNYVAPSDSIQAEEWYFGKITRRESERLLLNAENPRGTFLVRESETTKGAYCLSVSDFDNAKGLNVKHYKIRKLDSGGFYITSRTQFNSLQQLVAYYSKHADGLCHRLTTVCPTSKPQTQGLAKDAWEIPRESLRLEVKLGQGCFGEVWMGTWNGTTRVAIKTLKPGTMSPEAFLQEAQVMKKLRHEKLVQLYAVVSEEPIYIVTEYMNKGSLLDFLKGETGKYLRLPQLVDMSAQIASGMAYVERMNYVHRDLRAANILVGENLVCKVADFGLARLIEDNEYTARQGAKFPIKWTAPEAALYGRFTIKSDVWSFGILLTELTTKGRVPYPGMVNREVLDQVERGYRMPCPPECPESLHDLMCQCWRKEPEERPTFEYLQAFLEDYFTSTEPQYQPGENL
In short: (§1)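 BV-2 cells in DMEM/10% FBS, plated at 5×10^3 per well. After 24 h, treated at 100, 50, 10, 5, 1 and 0.1 µM; 1 h later LPS 300 ng/mL added. After another 24 h, nitrite in the medium measured by Griess assay.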

Mus musculus [3] = assay: In vivo inhibition of Src in MPTP/probenecid-induced chronic C57/BL mouse Parkinson's disease model assessed as effect on PTEN expression level in midbrain at 5 to 20 mg/kg dosed once daily for 7 weeks post 10 doses of MPTP/probenecid for 5 weeks by iTRAQ-labelled 2D-LC/MS/MS analysis; assay type: functional, organism-based
[4] = biological target: Proto-oncogene tyrosine-protein kinase Src (Rattus norvegicus) (UniProt Q9WUD9); assay: Inhibition of Src in Sprague-Dawley rat primary microglia cells assessed as suppression of LPS-stimulated Akt phosphorylation at Ser-473 residue at 10 uM preincubated for 1 hr followed by LPS challenge measured after 3 hrs by Western blot analysis
Chain of Proto-oncogene tyrosine-protein kinase Src (Rattus norvegicus) (Q9WUD9 2-536 limits assumed): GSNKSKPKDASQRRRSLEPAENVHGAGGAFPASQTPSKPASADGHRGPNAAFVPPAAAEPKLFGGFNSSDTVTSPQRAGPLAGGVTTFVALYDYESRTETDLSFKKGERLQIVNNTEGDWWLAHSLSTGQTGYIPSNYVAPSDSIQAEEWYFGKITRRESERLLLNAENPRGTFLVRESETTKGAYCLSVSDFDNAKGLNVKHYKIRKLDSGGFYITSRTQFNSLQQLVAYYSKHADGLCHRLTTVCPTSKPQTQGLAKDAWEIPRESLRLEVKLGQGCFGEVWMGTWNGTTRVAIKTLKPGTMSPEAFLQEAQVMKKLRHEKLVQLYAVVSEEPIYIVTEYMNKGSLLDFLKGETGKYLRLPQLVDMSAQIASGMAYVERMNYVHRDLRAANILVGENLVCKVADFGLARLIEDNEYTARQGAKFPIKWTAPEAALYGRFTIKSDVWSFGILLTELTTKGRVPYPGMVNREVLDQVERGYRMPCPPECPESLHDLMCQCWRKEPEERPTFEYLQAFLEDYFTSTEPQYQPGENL
In short: (§2)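 Primary microglia from 1-day-old Sprague-Dawley rat brains, grown to confluence 12–14 days, shaken off astroglia (>98% pure). Agent at 10 µM added 1 h before LPS 100 ng/mL. Phosphorylated Src, Akt and PTEN measured 3 h later by Western blot, n = 4.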

[5] = biological target: Proto-oncogene tyrosine-protein kinase Src (Mus musculus) (UniProt P05480); assay: Inhibition of Src signaling pathway in mouse BV2 cells assessed as suppression of LPS-induced NO release at 0.1 to 100 uM preincubated for 1 hr followed by LPS addition measured after 24 hrs relative to control by Griess assay; assay type: cell-based; conditions: BV-2; in short: as §1
Chain of Proto-oncogene tyrosine-protein kinase Src (Mus musculus) (P05480 2-535 limits assumed): as the sequence (P05480 2-535 limits assumed) above

[6] = biological target: Proto-oncogene tyrosine-protein kinase Src (Rattus norvegicus) (UniProt Q9WUD9); assay: Inhibition of Src in Sprague-Dawley rat primary mixed mesecephalic neuron/glial cells assessed as suppression of LPS-induced TNFalpha expression at 10 uM preincubated for 1 hr followed by LPS challenge measured after 5 hrs by ELISA
In short: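 Mixed mesencephalic neuron/glia cultures from E14 Sprague-Dawley rats, used at 7 days. Agent at 10 µM added 1 h before LPS 100 ng/mL; IL-1β and TNF-α in medium measured by ELISA after 5 h, n = 6.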

Mus musculus [7] = assay: Effect on Src protein expression level in midbrain of MPTP/probenecid-induced chronic C57/BL mouse Parkinson's disease model at 5 to 20 mg/kg dosed once daily for 7 weeks post 10 doses of MPTP/probenecid for 5 weeks by Western blot analysis; assay type: functional, organism-based
Mus musculus [8] = assay: Effect on GSK3beta protein expression level in midbrain of MPTP/probenecid-induced chronic C57/BL mouse Parkinson's disease model at 5 to 20 mg/kg dosed once daily for 7 weeks post 10 doses of MPTP/probenecid for 5 weeks by Western blot analysis; assay type: functional, organism-based
Mus musculus [9] = assay: Hepatotoxicity in ICR mouse at 250 to 1000 mg/kg administered through oral gavage for 14 consecutive days; assay type: toxicity, organism-based; conditions: in vivo
In short: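 Mice dosed by oral gavage at 250, 500 and 1000 mg/kg for 14 consecutive days. General condition monitored throughout; liver and kidney clinical chemistry assessed.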

Mus musculus [10] = assay: Effect on Src protein expression level in midbrain of MPTP/probenecid-induced chronic C57/BL mouse Parkinson's disease model at 5 to 20 mg/kg dosed once daily for 7 weeks post 10 doses of MPTP/probenecid for 5 weeks by iTRAQ-labelled 2D-LC/MS/MS analysis; assay type: functional, organism-based
Mus musculus [11] = assay: Antineuro-inflammatrory activity in alpha-syn A53T transgenic B6C3H mouse assessed as decrease in TNF-alpha level in midbrain at 10 to 20 mg/kg dosed once daily for 12 consecutive weeks by ELISA; assay type: functional, organism-based
In short: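 Male B6;C3H mice expressing mutant α-syn (A53T), from 4 months old, given agent (5, 10, 20 mg/kg) or L-DOPA 20 mg/kg in 0.5% CMC-Na once daily for 12 weeks. Wild-type controls received vehicle. Midbrain homogenised in non-denaturing lysis buffer with protease inhibitor; IL-1β or TNF-α measured by ELISA, n = 6, mean ± SD.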

[12] = biological target: Proto-oncogene tyrosine-protein kinase Src (Rattus norvegicus) (UniProt Q9WUD9); assay: Inhibition of LPS-induced Src phosphorylation at Tyr-416 residue in Sprague-Dawley rat primary microglia cells at 10 uM preincubated for 1 hr followed by LPS stimulation measured after 3 hrs by Western blot analysis; in short: as §2
[13] = Toxicity in ICR mouse assessed as mortality administered through oral gavage; assay type: organism-based; conditions: in vivo
Mus musculus [14] = assay: Neuroprotective activity in MPTP/probenecid-induced chronic C57/BL mouse Parkinson's disease model assessed as reversal of decline of TH-positive neuron levels in substantia nigra at 10 to 20 mg/kg dosed once daily for 7 weeks post 10 doses of MPTP/probenecid for 5 weeks measured after last MPTP/probenecid dose by 3,3'-diaminobenzidine staining based light microscopic analysis; assay type: functional, organism-based
In short: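 Male C57/BL mice (22–25 g) received 10 doses of MPTP hydrochloride (25 mg/kg in saline, s.c.) plus probenecid (250 mg/kg in DMSO, i.p.) over 5 weeks. Only mice showing rotarod dysfunction afterwards were used, randomized, and dosed daily for 7 weeks with test agent in 0.5% CMC-Na. Fixed brains were cut at 40 µm; nigral coronal sections were stained with anti-TH, developed with DAB/peroxide, and positive cells counted blind.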

Mus musculus [15] = assay: Antineuro-inflammatrory activity in MPTP/probenecid-induced chronic C57/BL mouse Parkinson's disease model assessed as decrease in IL-1beta level in midbrain at 10 to 20 mg/kg dosed once daily for 7 weeks post 10 doses of MPTP/probenecid for 5 weeks measured after last MPTP/probenecid dose for 5 weeks by ELISA; assay type: functional, organism-based
In short: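 Male C57/BL mice (22–25 g) received 10 doses of MPTP hydrochloride (25 mg/kg in saline, s.c.) plus probenecid (250 mg/kg in DMSO, i.p.) over 5 weeks. Only mice failing the rotarod afterwards were randomised to agent (5, 10, 20 mg/kg) or L-DOPA 20 mg/kg in 0.5% CMC-Na, once daily for 7 weeks. Midbrain lysate in non-denaturing buffer with protease inhibitor; IL-1β or TNF-α by ELISA, n = 6.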

Mus musculus [16] = assay: Effect on ROCK1 protein expression level in midbrain of MPTP/probenecid-induced chronic C57/BL mouse Parkinson's disease model at 5 to 20 mg/kg dosed once daily for 7 weeks post 10 doses of MPTP/probenecid for 5 weeks by iTRAQ-labelled 2D-LC/MS/MS analysis; assay type: functional, organism-based
Mus musculus [17] = assay: Increase in dopamine level in striatum of MPTP/probenecid-induced chronic C57/BL mouse Parkinson's disease model at 10 to 20 mg/kg dosed once daily for 7 weeks post 10 doses of MPTP/probenecid for 5 weeks measured after last MPTP/probenecid dose by HPLC analysis; assay type: functional, organism-based
In short: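 Chronic model: 10 doses of MPTP·HCl (25 mg/kg s.c.) with probenecid (250 mg/kg i.p.) over 5 weeks. Rotarod-impaired mice then dosed with agent (5–20 mg/kg) or L-DOPA 20 mg/kg daily for 7 weeks. Striatum extracted in 0.6 N perchloric acid with phosphate/citrate/EDTA buffer; dopamine by HPLC, n = 8.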

[18] = Drug uptake in ICR mouse plasma at 50 mg/kg, ig after 5 mins by LC/MS/MS analysis; assay type: ADME, organism-based; conditions: in vivo, po

For COc1cc(OC)c(CN[C@@H](CO)C(=O)O)c(OC)c1, the Activity (Mus musculus [1]) was “Active”, the IC50 [2] was 6.6 µM and the inhibition (Mus musculus [3]) was “Active”. For the same compound, the inhibition [4] was “Active”, the inhibition [5] was “Active” and the inhibition [6] was “Active”. The Activity (Mus musculus [7]) was “Active”, the Activity (Mus musculus [8]) was “Active” and the Activity (Mus musculus [9]) was “Non-Toxic”. For the same compound, the Activity (Mus musculus [10]) was “Active”, the Activity (Mus musculus [11]) was “Active” and the inhibition [12] was “Active”. For the same compound, the LD50 [13] was over 5000 mg/kg, the Activity (Mus musculus [14]) was “Active” and the Activity (Mus musculus [15]) was “Active”. For the same compound, the Activity (Mus musculus [16]) was “Active”, the Activity (Mus musculus [17]) was “Active” and the Drug uptake [18] was “Active”.
